Here are results for 40 molecules from ChEMBL document CHEMBL1759961, “Alkyl piperidine and piperazine hydroxamic acids as HDAC inhibitors” (Bioorg Med Chem Lett, 2011).

Assay [1] has as its target T1, Histone deacetylase (Homo sapiens) (UniProt Q13547+O15379+Q9UBN7+Q92769+Q9UQL6+Q8WUI4+Q9BY41+Q96DB2+P56524+Q9UKV0+Q969S8). Kind of assay: Inhibition of HDAC in human HeLa cells at 50 uM by fluorescent activity assay. Type of assay: cell-based. The method in brief: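 HDAC activity was measured with a commercial fluorescent kit using Fluor de Lys substrate plus developer. Compounds were dissolved in DMSO and stored at -80 °C. Fluorophore release was read at excitation 335 nm and emission 460 nm. All experiments were run in triplicate.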

The target in assay [2] is T1, Histone deacetylase (Homo sapiens). The conditions noted are these: HeLa, at 10 µM.
The target of assay [3] is Histone deacetylase. Kind of assay: Inhibition of HDAC in human HeLa cells by fluorescent activity assay. In kind it is cell-based.
Assay [4] deals with HCT-116. Kind of assay: Antiproliferative activity against human HCT116 cells after 5 days by Alamar blue assay. In kind it is functional, cell-based. The conditions noted are these: HCT-116, 120 h. A general note: The colour change of resazurin is a common sign of viable cells or microbes.
Assay [5] deals with T1, Histone deacetylase (Homo sapiens). The conditions noted are these: HeLa, at 0.1 µM.
Assay [6] shares this target. The conditions noted are these: HeLa, at 1 µM.

Structures are written as SMILES. pIC50: −log10 of the molar value.

The term inhibition denotes the share of the control response that was lost under treatment. Low values mean a weak effect, high ones a strong effect. As for `O=C(NO)C1CCN(S(=O)(=O)Cc2ccccc2)CC1`, the inhibition in assay [1] is 33%; in assay [2] it was 1%.

Usually IC50 stands for the concentration at which inhibition is half-maximal. A lower IC50 goes with greater potency in that assay. What is called pIC50 is −log10 of the IC50, conventionally taken in molar units. Lower therefore signals a large IC50. As to `O=C(CCCC1CCN(C(=O)Cc2ccccc2)CC1)NO`, the inhibition came to 85% in assay [1], 36% in assay [5], 72% in assay [6] and 80% in assay [2]. For the same molecule, the IC50 in assay [3] was 260 nM. The pIC50 in assay [4] is 5.29.

For `O=C(NO)C1CCN(C(=O)c2ccccc2)CC1`, the values for the inhibition in assay [1] and in assay [2] were 16% and 0%, respectively.

`O=C(CN1CCN(S(=O)(=O)Cc2ccccc2)CC1)NO`: the inhibition in assay [1] was determined as 51%; in assay [2], 16%.

In assay [3], `O=C(CCCC1CCN(C(=O)Nc2ccccc2)CC1)NO` gave an IC50 of 100 nM. Also, the pIC50 in assay [4] is 6.15. In addition, the inhibition came out at 53% in assay [5], 81% in assay [6] and 86% in assay [2].

As for `O=C(CC1CCN(S(=O)(=O)c2ccccc2)CC1)NO`, the inhibition is 68% in assay [1] and 41% in assay [2].

On to `O=C(CCCCCC1CCN(C(=O)Nc2ccccc2)CC1)NO`, for which the inhibition in assay [5] is 16%; in assay [6] it was 54%.

For the molecule `O=C(NO)C1CCN(S(=O)(=O)c2ccccc2)CC1`, the inhibition in assay [1] was 50%; in assay [2] it was 29%.

For `O=C(CCCN1CCN(S(=O)(=O)c2ccccc2)CC1)NO`, the inhibition turned out to be 50% in assay [1] and 30% in assay [2].

Turning to `O=C(CCCCC1CCN(C(=O)Cc2ccccc2)CC1)NO`, the inhibition in assay [5] is 11%; in assay [6] it was 54%.

Take `O=C(CC1CCN(C(=O)Cc2ccccc2)CC1)NO`: the inhibition in assay [1] was 61%; in assay [2], 39%.

Take `O=C(CCCCN1CCN(S(=O)(=O)Cc2ccccc2)CC1)NO`: the inhibition came out at 4% in assay [5] and 9% in assay [6].

As to `O=C(CCN1CCN(C(=O)Cc2ccccc2)CC1)NO`, the inhibition in assay [1] worked out at 2%; in assay [2] it was 0%.

Regarding `O=C(CCC1CCN(C(=O)Cc2ccccc2)CC1)NO`, the inhibition in assay [5] is 2%; in assay [6], 24%.

Regarding `O=C(CCCCN1CCN(C(=O)c2ccccc2)CC1)NO`, the inhibition in assay [5] worked out at 3%; in assay [6] it was 9%.

For the molecule `O=C(CCCCC1CCN(C(=O)NCc2ccccc2)CC1)NO`, the figures for the inhibition in assay [5] and in assay [6] were 18% and 49%, respectively.

With `O=C(CCCC1CCN(C(=O)c2ccccc2)CC1)NO`, the inhibition is 77% in assay [1], 11% in assay [5] and 69% in assay [2]. For the same molecule, the IC50 in assay [3] is 1390 nM. The same molecule had a pIC50 in assay [4] of 4.76.

Take `O=C(CN1CCN(S(=O)(=O)c2ccccc2)CC1)NO`: the inhibition in assay [1] turned out to be 10%; in assay [2], 3%.

With `O=C(CCCCN1CCN(S(=O)(=O)c2ccccc2)CC1)NO`, the inhibition in assay [5] is 9%; in assay [6], 12%.

For `O=C(CCN1CCN(C(=O)c2ccccc2)CC1)NO`, the inhibition in assay [5] and in assay [6] was 3% each time.

With `O=C(CC1CCN(S(=O)(=O)Cc2ccccc2)CC1)NO`, the inhibition in assay [1] came to 22%; in assay [2], 21%.

For `O=C(CCN1CCN(S(=O)(=O)Cc2ccccc2)CC1)NO`, the inhibition was 38% in assay [1] and 1% in assay [2].

Regarding `O=C(CN1CCN(C(=O)Cc2ccccc2)CC1)NO`, the inhibition in assay [1] is 19%; in assay [2], 6%.

On to `O=C(CC1CCN(C(=O)c2ccccc2)CC1)NO`, for which the values for the inhibition in assay [1] and in assay [2] were 41% and 7%, respectively.

Take `O=C(CCCCC1CCN(S(=O)(=O)c2ccccc2)CC1)NO`: the values for the inhibition in assay [5] and in assay [6] were 13% and 45%, respectively.

For the molecule `O=C(CCCCC1CCN(C(=O)c2ccccc2)CC1)NO`, the inhibition in assay [5] was 12%; in assay [6], 44%.

Consider `O=C(CCCC1CCN(S(=O)(=O)c2ccccc2)CC1)NO`, for which the IC50 in assay [3] stood at 540 nM. For the same molecule, the pIC50 in assay [4] was 5.57.

Turning to `O=C(CCCCC1CCN(C(=O)Nc2ccccc2)CC1)NO`, the inhibition in assay [5] came to 23%; in assay [6] it was 63%.

`O=C(CCCN1CCN(C(=O)c2ccccc2)CC1)NO`: the inhibition in assay [1] amounted to 30%; in assay [2], 13%.

For the molecule `O=C(CCCC1CCN(S(=O)(=O)Cc2ccccc2)CC1)NO`, the inhibition in assay [1] worked out at 77%; in assay [5], 12%. The same molecule returned an IC50 in assay [3] of 840 nM. Also, the pIC50 in assay [4] is 5.49.

In assay [3], `O=C(CCCC1CCN(C(=O)NCc2ccccc2)CC1)NO` came in with an IC50 of 90 nM. Besides, in assay [4], the negative logarithm of the IC50 (pIC50) is 6.52. For the same molecule, the figures for the inhibition in assay [5], in assay [6] and in assay [2] were 59%, 69% and 86%, respectively.

Regarding `O=C(CCCCN1CCN(C(=O)Cc2ccccc2)CC1)NO`, the inhibition is 19% in assay [5] and 40% in assay [6].

For the molecule `O=C(CCCCCC1CCN(C(=O)NCc2ccccc2)CC1)NO`, the inhibition was found to be 20% in assay [5] and 62% in assay [6].

For `O=C(NO)C1CCN(C(=O)Cc2ccccc2)CC1`, the inhibition in assay [1] was 65%; in assay [2], 33%.

As for `O=C(CCN1CCN(S(=O)(=O)c2ccccc2)CC1)NO`, the values for the inhibition in assay [1] and in assay [2] were 44% and 14%, respectively.

`O=C(CCC1CCN(S(=O)(=O)Cc2ccccc2)CC1)NO`: the inhibition in assay [5] was 8%; in assay [6], 33%.

On to `O=C(CCC1CCN(C(=O)c2ccccc2)CC1)NO`, for which the inhibition in assay [5] worked out at 11%; in assay [6], 30%.

In the case of `O=C(CCCN1CCN(C(=O)Cc2ccccc2)CC1)NO`, the figures for the inhibition in assay [1] and in assay [2] were 52% and 28%, respectively.

As for `O=C(CCCN1CCN(S(=O)(=O)Cc2ccccc2)CC1)NO`, the inhibition in assay [1] was 19%; in assay [2], < 10%.

Take `O=C(CCC1CCN(S(=O)(=O)c2ccccc2)CC1)NO`: the values for the inhibition in assay [5] and in assay [6] were 9% and 33%, respectively.
